Bioassay records: PubChem BioAssay, Broad Institute
Most compounds without a hit are left out; they make up all but 1.3% or so of the library.
RAD54 inh = blocks human RAD54 Holliday junction branch migration; Q92698; FAM/BHQ fluorescence; inhibition, % at 10.4 µM; hit rate 0.14% among 360,000; AID 602329;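 active means mean normalized replicate activity at least 40 and at least half of replicates scoring 40 or more; inconclusive means only one of the two criteria met; inactive means mean below 40 and under half of replicates reaching 40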;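 further: inhibitors cause a drop in the FAM fluorescence signal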
Target sequence (Q92698 whole entry, looked up): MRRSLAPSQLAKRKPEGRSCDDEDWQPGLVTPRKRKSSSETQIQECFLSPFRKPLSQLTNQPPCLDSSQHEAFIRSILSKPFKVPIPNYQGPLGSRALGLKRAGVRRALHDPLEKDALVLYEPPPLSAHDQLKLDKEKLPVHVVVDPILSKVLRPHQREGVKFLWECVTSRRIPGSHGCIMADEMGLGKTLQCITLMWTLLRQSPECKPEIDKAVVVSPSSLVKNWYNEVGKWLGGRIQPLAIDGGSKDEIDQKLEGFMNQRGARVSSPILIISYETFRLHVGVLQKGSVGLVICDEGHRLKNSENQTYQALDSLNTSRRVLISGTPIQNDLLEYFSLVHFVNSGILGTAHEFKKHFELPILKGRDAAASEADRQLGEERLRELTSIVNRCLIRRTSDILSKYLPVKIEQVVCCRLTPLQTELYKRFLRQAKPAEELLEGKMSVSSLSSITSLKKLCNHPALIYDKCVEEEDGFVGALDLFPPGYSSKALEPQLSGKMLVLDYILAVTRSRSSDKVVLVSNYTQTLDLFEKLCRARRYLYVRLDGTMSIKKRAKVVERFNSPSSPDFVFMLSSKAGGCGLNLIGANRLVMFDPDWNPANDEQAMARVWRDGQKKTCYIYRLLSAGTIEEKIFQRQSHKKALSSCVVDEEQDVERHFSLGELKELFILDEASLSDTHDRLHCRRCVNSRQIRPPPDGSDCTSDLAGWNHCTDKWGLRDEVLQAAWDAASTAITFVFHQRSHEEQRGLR
PAX8 inh HTS = lowers PAX8-driven luciferase in RMG-I cells; hit rate 1.2% among 360,000; inhibition, % at 12.6 µM; RMG-I TPO-luciferase reporter, SteadyGlo, 24 h;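 active means mean replicate inhibition at least 60% with every replicate also reaching 60%; inconclusive means only one of the two criteria is met; inactive means mean below 60% and not all replicates reaching 60%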;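 further: luciferase light reporting Pax8 driven TPO promoter activity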
FN deposit inh = fibronectin deposition inhibition. inhibition, % at 12.6 µM. hit rate 0.086% among 350,000. AH1F fibroblasts, Alexa488-fibronectin deposition fluorescence, overnight;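 active means mean inhibition across replicates of 30% or more, regardless of how many single replicates reach that level; inconclusive means mean under 30% yet at least half of replicates reach 30%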
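test system = AH1F fibroblasts assembling fluorescent fibronectin matrix | quantity = 10000 AH1F cells per well | buffer or medium = DMEM plus 2% serum, read in PBS | doses = single dose, pinned | incubation = 1 h cell attachment, overnight exposure to compound and label | detection = fluorescence at 485 nm excitation, 525 nm emission | read-out basis = inhibition from reduced deposited-fibronectin fluorescence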
RAD52 anneal inh = inhibitors of human RAD52 DNA annealing. P43351. recombinant RAD52 DNA annealing, FRET fluorescence. inhibition, % at 18.7 µM. hit rate 0.46% among 360,000. AID 651710;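 active means every replicate showing at least 50% inhibition; inconclusive means mean inhibition at least 50% but not in every replicate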
Hits are given with their value; i = inactive; ? = inconclusive; nt = no result shown; ! = not confirmed by another sample.

SMILES | RAD54 inh | PAX8 inh HTS | FN deposit inh | RAD52 anneal inh
C[C@@H]1CCCCO[C@@H](CN(C)C(=O)C2CCCCC2)[C@@H](C)CN([C@H](C)CO)C(=O)c2cc(NC(=O)Nc3ccc(F)cc3)ccc2O1 | i | i | nt | i
Cc1cccc(/C=C/C(=O)c2ccc([N+](=O)[O-])o2)c1 | i | i | 65 | i
COc1ccc(CNC(=O)C(c2ccncc2)N(C(=O)Cc2cccs2)c2ccccc2)cc1 (centres undefined) | nt | i | i | i
NC(=O)C1CCN(CCS(=O)(=O)c2ccc(Cl)cc2)CC1 | nt | i | i | i
CCCc1sc(N)nc1-c1ccc(Cl)cc1 | nt | i | i | i
O=C(CCN1C(=O)/C(=C/c2cccs2)SC1=S)N1CCCCC1 | i | 69 | i | i
O=C(O)c1ccc(Cl)c(S(=O)(=O)NC(Cc2ccccc2)C(=O)O)c1 (centres undefined) | i | i | i | i
COc1ccc(-c2ccc3c(c2)[C@@H]2[C@@H](CCN2S(=O)(=O)c2ccccc2C)[C@@H](CO)N3)cc1 | i | i | i | i
C=CC[n+]1c(/C=C2\C=Cc3cc(C)ccc3N2CC)ccc2ccccc21 | nt | 88 | i | i
Cc1nn(C(C)(C)C)c(NC(=O)c2ccc(Cl)cc2)c1Br | i | i | i | i
CCC(C)(O)C(=O)N[C@H]1CCCN1C(=O)/C=C/c1ccccc1 (some centres undefined) | i | i | i | i
COc1ccc(CN2CC3(C2)CN(C(=O)CN(C)C)[C@H](CO)c2[nH]c4cc(OC)ccc4c23)cc1 | nt | nt | nt | 69
CN(C[C@H]1N[C@@H](CO)[C@@H]1c1ccc(-c2cccc(F)c2)cc1)S(C)(=O)=O | i | 99.6 | i | i
COc1ccc(CN(C)C[C@H]2Oc3ccc(NC(=O)Nc4ccccc4)cc3C(=O)N([C@@H](C)CO)C[C@@H]2C)cc1 | i | nt | nt | i
CC1(C)CC2CC(C)(CN2S(=O)(=O)c2ccc(C(=O)Nc3ccc(S(=O)(=O)N4CCOCC4)cc3)cc2)C1 (centres undefined) | nt | 82.6 | i | i
Cc1ccccc1-n1sc2cc(F)ccc2c1=O | i | i | 40 | i
COc1ccc(NC(=O)Nc2ccc3c(c2)C(=O)N([C@@H](C)CO)C[C@H](C)[C@@H](CN(C)Cc2ccccc2)OCCCC[C@H](C)O3)cc1 | i | i | i | i
COc1ccc(N(CC(=O)NCCSc2ccccc2)S(=O)(=O)c2ccccc2)cc1OC | i | i | i | i
O=C(NC1CCCCC1)C(c1cccs1)N(C(=O)Cc1c[nH]c2ccccc12)c1ccc(F)cc1 (centres undefined) | i | 97 | i | nt
Fc1cccc(CN2C[C@@H]3N[C@H](C2)C3c2ccc(-c3cncnc3)cc2)c1 (some centres undefined) | nt | i | i | i
CC(C)CC#Cc1ccc2c(c1)O[C@@H](CN(C)S(=O)(=O)c1ccc(F)cc1)[C@@H](C)CN([C@@H](C)CO)S2(=O)=O | nt | 95 | i | nt
Cc1ccc(-c2ccccc2[C@H]2[C@@H](CO)N(S(C)(=O)=O)[C@H]2C#N)cc1 | nt | nt | i | 101
CC(C)CC#Cc1ccc2c(c1)O[C@H](CN(C)Cc1ccccn1)[C@@H](C)CN([C@@H](C)CO)S2(=O)=O | i | 61 | i | i
C[C@H]1CN([C@@H](C)CO)C(=O)c2cc(-c3ccc(F)cc3)cnc2O[C@H]1CN(C)C(=O)C1CCC1 | i | nt | i | i
O=C1/C(=C/c2ccccc2[N+](=O)[O-])COc2ccccc21 | i | 61 | i | i
SMILES | RAD54 inh | PAX8 inh HTS | FN deposit inh | RAD52 anneal inh
C=C(C(=O)c1ccccc1)C(C(=C)C(=O)c1ccccc1)c1ccc(OC)cc1 | nt | 116.8 | i | i
COc1ccc2c3c([nH]c2c1)[C@@H](CO)NCC31CCN(Cc2ccc(F)cc2)CC1 | nt | i | i | 72
CC(C)CCNc1ncnc2c1cnn2Cc1ccccc1Cl | i | i | i | i
CC1(C)CC(=O)C2=C(C1)OC(N)=C(C#N)[C@@H]2c1ccccc1[N+](=O)[O-] | i | i | i | i
COc1cc(/C=C/c2cccc[n+]2C)ccc1OCC(=O)Nc1ccccc1C | i | i | i | i
C[C@H]1CN([C@@H](C)CO)C(=O)c2c(c3ccccc3n2C)-c2ccccc2CO[C@@H]1CN(C)S(=O)(=O)c1ccc(F)cc1 | i | nt | i | i
COc1ccc(S(=O)(=O)N2CCC3(CC2)CN(C(=O)CN(C)C)[C@H](CO)c2c3c3ccc(OC)cc3n2C)cc1 | nt | i | nt | 57
CN(C)CCCN(C(=O)c1ccc([N+](=O)[O-])s1)c1nc2cc3c(cc2s1)OCCO3 | i | i | i | i
Cc1nc(NC2=NCN(Cc3cccnc3)CN2)nc2ccccc12 | i | i | i | nt
CCNS(=O)(=O)c1ccc(CCC(=O)NCc2cccnc2)cc1 | i | i | i | i
O=C(C[C@H]1CC[C@H]2[C@@H](COC[C@@H](O)CN2S(=O)(=O)c2ccccc2)O1)NCC1CCCCC1 | i | i | i | i
C[C@@H]1CCCCO[C@@H](CN(C)Cc2ccccc2)[C@@H](C)CN([C@H](C)CO)C(=O)c2cc(NC(=O)Nc3ccc(C(F)(F)F)cc3)ccc2O1 | i | 77 | i | i
COc1cc(/C=N/NC(=O)c2ccc(CSc3nncn3C)cc2)ccc1OCC(=O)N1CC(C)OC(C)C1 (centres undefined) | i | i | nt | i
CN(C)CCNC(=O)c1cccc2ccc(-c3ccc(-c4ccccc4)cc3)nc12 | nt | i | nt | i
O=C(C[C@@H]1CC[C@H]2[C@@H](COC[C@H](O)CN2S(=O)(=O)c2ccc(F)cc2)O1)NCC1CCCCC1 | i | i | i | 89
COc1ccc2c3c(n(C)c2c1)[C@H](CO)N(CC1CC1)CC31CCN(C(=O)CN(C)C)CC1 | nt | i | nt | 54
O=C(C[C@@H]1CC[C@H]2[C@@H](COC[C@@H](O)CN2S(=O)(=O)c2ccc(Cl)cc2)O1)NCC1CCCCC1 | i | i | i | i
COC(=O)[C@@]12C[C@@H](CC(=O)NCc3ccccc3)C(=O)N(Cc3ccco3)C1=CCC(C)(C)C2 | nt | i | i | i
O=C(C[C@@H]1CC[C@H](NC(=O)Cc2cccnc2)[C@@H](CO)O1)NCc1ccc2c(c1)OCO2 | i | i | i | i
Cc1nc2ccc(S(=O)(=O)NCC(=O)N3CCc4ccccc4C3)cc2s1 | i | nt | nt | nt
COc1cccc(-c2ccc3c(c2)[C@@H]2[C@@H](CCN2C(=O)c2ccccc2F)[C@@H](CO)N3C)c1 | i | i | i | 69
O=c1c2ccccc2sc2ccc(C#CC3(O)CCCCC3)cc12 | i | 69 | i | i
N#C[C@H]1[C@H](c2ccc(C#CC3CCCC3)cc2)[C@@H](CO)N1C(=O)Nc1ccc(F)cc1 | i | 88 | i | i
CN1CCN(CCCNC(=O)C2CCN(c3nnc(-n4cccc4)s3)CC2)CC1 | i | nt | nt | nt
Cc1nc(N)nc(Nc2ccc(C#N)cc2)c1Br | nt | i | i | i
CC(=O)Nc1cccc(-c2ccnc3c2CC(C)(C(=O)Nc2cccc(C(F)(F)F)c2)O3)c1 (centres undefined) | i | i | 30 | i
